Bioassay records as filed in PubChem BioAssay.
Mac1 fbg inh: blocks human CD11b/CD18 adhesion to fibrinogen | P05107+P11215 | K562 CD11b/CD18 adhesion to fibrinogen, ATPlite luminescence; Mn2+ added to activate the integrin | inhibition, % at 10 µM | 93,000 compounds, 0.54% hits | AID 1497;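 active = primary inhibition of 50% or more at 10 µM, then 40% or more on retest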
sEH activator: soluble epoxide hydrolase (human) activation. P34913. purified human sEH enzymatic activity, activator screen. activation, % at 2 µM. 91,000 compounds, 0.04% hits; in the data active = activation above about 37%
Rev-RRE block: disrupts HIV-1 Rev binding to RRE RNA | P05866 | Rev peptide-RRE RNA binding, FRET | inhibition, % at 8 µM | 97,000 compounds, 0.79% hits;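 active = inhibition above the screen-wide mean plus 3 SD, cut at about 35% in these data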
Target sequence (P05866 whole entry, looked up): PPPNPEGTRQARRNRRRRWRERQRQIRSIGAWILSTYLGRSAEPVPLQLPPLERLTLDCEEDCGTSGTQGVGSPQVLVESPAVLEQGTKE
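Test system – labelled RRE RNA duplex and labelled Rev peptide · Signal – fluorescein-to-Cy5 FRET, 480 nm excitation · Evaluation – % inhibition of FRET ratio versus controls · Benchmarks – DMSO low control, neomycin B high control · Incubation – 5 min RNA-compound premix plus 15 min binding step, 25 °C · Medium – HEPES pH 7.5 salt buffer with EDTA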
Smad3 inh: inhibitors of human Smad3 transcription factor binding; TR-FRET Smad3/Dy647-FoxH1 peptide binding, europium anti-His; inhibition, % at 25 µM; 88,000 compounds, 0.29% hits; AID 630;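 active = compounds that reduce the energy-transfer binding signal between the protein and its labelled peptide by more than half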
Target sequence (P84022 whole entry, looked up): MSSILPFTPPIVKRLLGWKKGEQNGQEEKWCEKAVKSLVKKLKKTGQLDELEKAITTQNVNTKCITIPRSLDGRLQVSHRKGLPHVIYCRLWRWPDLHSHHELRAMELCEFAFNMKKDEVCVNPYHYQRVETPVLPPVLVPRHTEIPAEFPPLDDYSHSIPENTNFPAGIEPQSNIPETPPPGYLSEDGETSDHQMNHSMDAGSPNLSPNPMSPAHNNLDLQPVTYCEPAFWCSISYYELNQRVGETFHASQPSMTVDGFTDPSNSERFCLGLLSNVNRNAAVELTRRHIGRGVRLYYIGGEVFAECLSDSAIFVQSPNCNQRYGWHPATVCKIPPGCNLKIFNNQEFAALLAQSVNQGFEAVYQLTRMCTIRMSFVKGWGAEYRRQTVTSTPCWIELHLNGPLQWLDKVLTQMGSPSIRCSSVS
Mac1 fbg enh: enhancers of human CD11b/CD18 binding to fibrinogen; K562 CD11b/CD18 adhesion to fibrinogen, ATPlite luminescence; P05107+P11215; 93,000 compounds, 0.07% hits; activation, % at 10 µM;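 active = 10 µM primary screen giving 50% or more activity, confirmed by 40% or more on retest at that dose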
sEH inh: inhibitors of human soluble epoxide hydrolase | P34913 | recombinant human sEH enzymatic activity assay | inhibition, % at 2 µM | 91,000 compounds, 0.34% hits | AID 707; in the data active = inhibition above about 80%
Each line names hits and unclear results; the compound was inactive in the other large screens; [ ] = remark or other dose. Hits are enriched below; roughly 1.6% of the tested compounds scored in any of these assays.

NC(=O)COc1ccc(C2c3c(oc4ccccc4c3=O)C(=O)N2CC2CCCO2)cc1 (configuration not stated)	Smad3 inh 77.1
CC1CCCCN1C(=O)CSc1nnc(CSc2ncccn2)n1C (configuration not stated)	Smad3 inh 73.1
CSC1(SC2=NCCN2)SC2(NCCN2)S1	Smad3 inh 81.1 (no result: Mac1 fbg inh, sEH activator, Rev-RRE block, Mac1 fbg enh, sEH inh)
CN(C)c1ccc(/C=C2\SC(=S)N(Nc3ncc(C(F)(F)F)cc3Cl)C2=O)cc1	Rev-RRE block 138.0[fluorescence artefact?] (no result: Mac1 fbg inh, sEH activator, Mac1 fbg enh, sEH inh)
CC1(C)CC(=O)C2=C(C1)Nc1ccccc1N=C2	Rev-RRE block 44.7 (no result: Mac1 fbg inh, Mac1 fbg enh)
c1ccc([C@H](CCN2CCCC2)c2ccccn2)cc1	none (no result: Mac1 fbg inh, sEH activator, Rev-RRE block, Mac1 fbg enh, sEH inh)
O=C(NC1CCCCCCC1)C1CCN(c2nc3ccccc3o2)CC1	sEH inh 93.1
CCOC(=O)c1[nH]c2ccc(Br)cc2c1NC(=O)CCN1CCC(C)CC1	none
COc1ccc(C(=O)N/N=C2\C(=O)c3c(C)cc(C)cc3CC2(C)C)cc1	none (no result: Mac1 fbg inh, sEH activator, Rev-RRE block, Mac1 fbg enh, sEH inh)
COc1ccc(C2C(C#N)=C(N)OC3=C2C(=O)CC(C)(C)C3)c([N+](=O)[O-])c1OC (configuration not stated)	none (no result: Mac1 fbg inh, Smad3 inh, Mac1 fbg enh)
Nc1[nH]c(=O)nc2c1ncn2[C@H]1O[C@H](CO)[C@@H](O)[C@@H]1O	none (no result: Mac1 fbg inh, sEH activator, Rev-RRE block, Mac1 fbg enh, sEH inh)
CC(=O)Nc1ccccc1OCC(=O)c1cc(C)n(Cc2cccs2)c1C	Mac1 fbg inh 102.2 (no result: sEH activator, Rev-RRE block, sEH inh)
Br/C(=N\Nc1nn[nH]n1)c1ccncc1	none (no result: Mac1 fbg inh, sEH activator, Rev-RRE block, Mac1 fbg enh, sEH inh)
O=C1Nc2ccccc2C1=Nc1cccc2ncccc12	none (no result: Mac1 fbg inh, sEH activator, Rev-RRE block, Mac1 fbg enh, sEH inh)
CCN1CNC(=S)N(c2cccc(C)c2C)C1	Smad3 inh 96 (no result: Mac1 fbg inh, Mac1 fbg enh)
CC(C)[C@@H](C)/C=C/[C@@H](C)[C@@H]1CC[C@@H]2C3=CC=C4C[C@@H](O)CC[C@]4(C)[C@@H]3CC[C@]21C	none (no result: Mac1 fbg inh, sEH activator, Rev-RRE block, Mac1 fbg enh, sEH inh)
Cc1ccc(C)n1-n1cnc2sc3c(c2c1=O)CCC3	none
OCCN[C@@H]1c2cc(Cl)ccc2-c2c(Cl)cc(Cl)cc21	none (no result: Mac1 fbg inh, sEH activator, Rev-RRE block, Mac1 fbg enh, sEH inh)
CCN(CC)c1ccc(C=Nc2ccc(C)cc2)c(O)c1	none (no result: Mac1 fbg inh, Mac1 fbg enh)
c1ccc(-n2ncc3c(N4CCCCC4)ncnc32)cc1	Mac1 fbg inh 59.0 (no result: Smad3 inh)
COc1ccc(C(=O)c2cnc3ccccc3c2-c2ccccc2)cc1	none (no result: Smad3 inh)
Cc1nn(Cc2ccc(C(=O)NC(C)(C)C)o2)c(C)c1Br	Mac1 fbg inh 74.3
CN1CCC[C@H]1c1cccnc1.O=C(O)c1ccccc1O.O=C([OH2+])c1ccccc1O.O=C([OH2+])c1ccccc1O.O=C([OH2+])c1ccccc1O.[Cu]	Smad3 inh 96.8 (no result: Mac1 fbg inh, sEH activator, Rev-RRE block, Mac1 fbg enh, sEH inh)
CC(=O)OCC(=O)[C@@]12OC(C)(C)O[C@@H]1C[C@H]1[C@H]3CC=C4C[C@@H](O)CC[C@]4(C)[C@@H]3CC[C@@]12C	Smad3 inh 98.2 (no result: Mac1 fbg inh, sEH activator, Rev-RRE block, Mac1 fbg enh, sEH inh)
COc1cccc(C(=O)NC2CC3CCCC(C2)N3CC(=O)Nc2ccccc2)c1 (configuration not stated)	Smad3 inh 81 (no result: Mac1 fbg inh, sEH activator, Mac1 fbg enh, sEH inh)
CCN(CC)c1ccc(C=Nc2ccc(N(C)C)cc2)c(O)c1	Rev-RRE block 81.3[fluorescence artefact?]
O=c1oc2ccccc2cc1-c1csc(Cc2nc(-c3ccc(Cl)cc3)cs2)n1	none (no result: sEH activator, Rev-RRE block, Smad3 inh, sEH inh)
CCOc1cc(CNCc2ccncc2)cc(Br)c1OCc1ccccc1F	Mac1 fbg inh 89.2 (no result: Smad3 inh)
Nc1c(C(=O)C2CC2)sc2nc(-c3ccccc3)cc(C(F)(F)F)c12	Rev-RRE block 112[fluorescence artefact?] (no result: Mac1 fbg inh, Mac1 fbg enh)
Cc1cc(OCC(=O)Nc2ccncc2)ccc1Br	Mac1 fbg inh 76.6
CC1(C)N=C(N)N=C(N)N1c1cccc(OCc2cccc([N+](=O)[O-])c2)c1	none (no result: Mac1 fbg inh, sEH activator, Rev-RRE block, Mac1 fbg enh, sEH inh)
Cc1ccc(Cn2ccc(=O)c(Cc3c(Cl)cccc3Cl)c2C)cc1	sEH inh 90.2 (no result: Smad3 inh)
COc1ccc(C2c3c(oc4ccccc4c3=O)C(=O)N2CC2CCCO2)cc1 (configuration not stated)	none
O=S(=O)(O)c1cc(N=Nc2cccc3ccccc23)c(O)c2ncccc12	none (no result: Mac1 fbg inh, sEH activator, Rev-RRE block, Mac1 fbg enh, sEH inh)
COc1cc(C2C(C#N)=C(N)OC3=C2C(=O)CC(C)(C)C3)c([N+](=O)[O-])cc1OC (configuration not stated)	Rev-RRE block 48.9 (no result: Mac1 fbg inh, Smad3 inh, Mac1 fbg enh)
CCC(=O)Oc1c(-c2ccccc2)c2nc3ccccc3nc2c2ccccc12	Rev-RRE block 111.5[fluorescence artefact?] (no result: Mac1 fbg inh, Mac1 fbg enh)
CCOC(=O)CCCN	none (no result: Mac1 fbg inh, sEH activator, Rev-RRE block, Mac1 fbg enh, sEH inh)
O=C(O)c1cnc(-c2ccccc2)nc1Sc1ccccc1Cl	none (no result: Mac1 fbg inh, Smad3 inh, Mac1 fbg enh)
Cc1cc(NC(=O)c2ccc(Cn3nc(C)c(Br)c3C)o2)no1	none
O=C(/C=C/c1cccnc1)c1ccc(NC(=O)c2cccc(Br)c2)cc1	Mac1 fbg enh 71.5 (no result: Smad3 inh)
Cc1oc(-c2ccccc2F)nc1CN1CCC(C(=O)NC2CCCCCCC2)CC1	sEH inh 91.1
CCCCC1(C)OC(=O)C(=Cc2ccc(N(CC)CC)cc2)C(=O)O1 (configuration not stated)	Rev-RRE block 86.8[fluorescence artefact?] (no result: Smad3 inh)
O=C(C[N+]12CN3CN(CN(C3)C1)C2)c1ccc(-c2ccccc2)cc1	Smad3 inh 76.6 (no result: Mac1 fbg inh, sEH activator, Rev-RRE block, Mac1 fbg enh, sEH inh)
CC(C)(CN)CN	none (no result: Mac1 fbg inh, sEH activator, Rev-RRE block, Mac1 fbg enh, sEH inh)
O=C(NCc1cccs1)O[C@H]1C[C@H]2CC[C@@H]1C2	none (no result: Mac1 fbg inh, sEH activator, Rev-RRE block, Mac1 fbg enh, sEH inh)
Cc1cc(NCCCn2ccnc2)n2nc(C)c(-c3ccccc3)c2n1	none
Cc1ccc(Cl)cc1NC(=O)CSC(N)=O	none
COC(=O)c1sc2ncn(-n3c(C)ccc3C)c(=O)c2c1C	Smad3 inh 59.8
Cc1ccccc1OCCCCc1c(C)n[nH]c1C	Mac1 fbg inh 90.3
O=C(O)C/C(=C/c1ccccc1)C(=O)O	none (no result: Mac1 fbg inh, sEH activator, Rev-RRE block, Mac1 fbg enh, sEH inh)
Cn1nc(-c2ccc(Cl)cc2)c2cc(C(=O)N3CCN(c4ccccn4)CC3)sc21	Mac1 fbg inh 62
CCCn1c(CNS(=O)(=O)c2ccc(C)cc2)nc2ccccc21	none (no result: sEH activator, Rev-RRE block, sEH inh)
Cc1ccc(N2CCN(CCC(=O)O)CC2)cc1	none (no result: Mac1 fbg inh, sEH activator, Rev-RRE block, Mac1 fbg enh, sEH inh)
CS(=O)(=O)c1sc2nc(-c3cccs3)cc(-c3ccccc3)c2c1N	Rev-RRE block 36
